Source: PubChem BioAssay (The Scripps Research Institute Molecular Screening Center)
Only some compounds are listed: those with a hit (about 4.5% of all), similar ones and a draw of the others.
OX1R antag-1 = blocks the human orexin 1 receptor; O43613; 1.8% of 330,000 active; inhibition, % at 6.6 µM; AID 485270; OX1R-expressing cells, FRET antagonist read-out; in the data active = inhibition mostly above about 38%, no sharp cut-off; inactive = mostly below about 40%;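 also: 0% = agonist challenge alone and 100% = reference antagonist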
Target sequence (O43613 whole entry, looked up): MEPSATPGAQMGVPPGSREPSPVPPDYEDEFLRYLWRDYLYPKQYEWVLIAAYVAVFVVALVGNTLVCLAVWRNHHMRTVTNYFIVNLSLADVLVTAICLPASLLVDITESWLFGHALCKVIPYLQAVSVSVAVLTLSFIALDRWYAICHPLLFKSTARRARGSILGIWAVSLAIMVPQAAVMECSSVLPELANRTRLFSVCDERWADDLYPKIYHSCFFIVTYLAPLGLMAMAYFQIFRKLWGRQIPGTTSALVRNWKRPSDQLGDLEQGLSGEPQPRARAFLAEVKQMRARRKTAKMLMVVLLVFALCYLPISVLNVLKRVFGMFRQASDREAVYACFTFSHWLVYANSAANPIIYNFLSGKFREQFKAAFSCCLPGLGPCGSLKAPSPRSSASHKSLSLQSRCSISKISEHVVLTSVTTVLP
CHO parental Ca = counter-screen: ATP calcium response change in parental CHO cells | parental CHO-K1, ATP-induced calcium, Fluo-8 fluorescence | inhibition, % at 5.6 µM | AID 463079 | 0.63% of 330,000 active;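 active = inhibition above that plate's mean sample inhibition plus 3 SD, cut at about 26% in these data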;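 also: 0% = ATP-challenged DMSO wells and 100% = DMSO wells without ATP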
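Assay system – parental CHO cells · Reagent – ATP stimulus · Detection – intracellular calcium via Fluo-8 no-wash fluorescent dye · Evaluation – percent inhibition of ATP-evoked calcium rise, normalized to controls · Controls – ATP wells versus no-ATP DMSO wells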
GPR7 antagonist = blocks human GPR7 receptor signaling; GPR7-expressing cells, fluorescence antagonist assay; P48145; 1.1% of 290,000 active; inhibition, % at 4.4 µM; in the data active = inhibition above about 16%, passing the limit was not always enough;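 also: cells stimulated with the agonist NPW; 0% = agonist with vehicle and 100% = vehicle without agonist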
TAAR1 antag = human TAAR1 antagonism. Q96RJ0. CHO RD-HGA16 TAAR1, Fluo-8 calcium fluorescence, antagonist. inhibition, % at 3 µM. 1.5% of 360,000 active. AID 624466;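 active = inhibition above a per-plate cutoff, the mean inhibition of test compounds on that plate plus 3 SD, cut at about 49% in these data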;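 also: 0% = DMSO plus EC80 beta-PEA response and 100% = DMSO alone without agonist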
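test system = CHO RD-HGA16 cells bearing hTAAR1 | replication = singlicate | controls = DMSO-only wells and EC80 β-PEA-stimulated wells | reagent = EC80 β-phenethylamine stimulus | read-out basis = percent inhibition of PEA-evoked calcium signal, max/basal emission ratio | schedule = seeding 17-24 h prior, 75-min 37 °C, 30-min RT dye loading | signal = kinetic Fluo-8 calcium fluorescence measurement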
OX1R antag-2 = human HCRTR1 antagonism; inhibition, % at 5 µM; CHO/OX1R cells, Fluo-8 calcium fluorescence, orexin A; O43613; 0.43% of 330,000 active;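 active = inhibition above its plate's threshold, mean inhibition of all tested compounds on the plate plus 3 SD, cut at about 37% in these data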;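 also: 0% = orexin A challenge wells and 100% = SB-334867-A antagonist wells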
TAAR1 agonist = agonists of human TAAR1 | Q96RJ0 | CHO RD-HGA16 TAAR1, Fluo-8 calcium fluorescence; vehicle wells 0%, saturating PEA agonist 100% | activation, % at 3 µM | 0.99% of 360,000 active | AID 624467;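 active = activation above the mean activation of all test compounds in the run plus 3 SD, cut at about 38% in these data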
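Test system: RD-HGA16 (CHO) cells co-expressing Gα16 and hTAAR1; dosing: one-point dosing at 3 µM (nominal); timing: 17-24 h seeding, 75 min 37 °C dye, 30 min RT; signal: kinetic Fluo-8 calcium fluorescence; read-out basis: % activation relative to PEA EC100 response; controls: DMSO and PEA EC100; replicates: n 1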
GPR7 antag cf = human GPR7 antagonism, confirmation assay; 52% of 2,400 active; AID 1952; GPR7-expressing cells, calcium fluorescence antagonist mode; inhibition, % at 4.4 µM; shares compounds with GPR7 antagonist; in the data active = inhibition above about 24%;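 also: stimulated with the GPR7 agonist NPW; 0% = agonist plus vehicle and 100% = vehicle alone without agonist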
MCHR1 antag = antagonizes human MCHR1, a GPR7 antagonist counter-screen; inhibition, % at 4.4 µM; shares compounds with GPR7 antagonist; 62% of 2,400 active; MCHR1-expressing cells, fluorescence antagonist assay; in the data active = inhibition above about 22%;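 also: 0% = vehicle with agonist and 100% = vehicle without agonist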
Numbers without * were called inactive.

`CCOCCCNC(=O)c1ccc(/C=C2\Oc3ccccc3N(C)C2=O)cc1` gave OX1R antag-1 -1, CHO parental Ca -12, GPR7 antagonist -2, TAAR1 antag -16, OX1R antag-2 -3 and TAAR1 agonist 4.
Screening COc1ccc(C(CNC(=O)COc2ccc(Cl)c(C)c2)N2CCCCC2)cc1 (stereo unspecified) returned OX1R antag-1 8, CHO parental Ca -30, GPR7 antagonist 28*, TAAR1 antag 3, OX1R antag-2 -11, TAAR1 agonist -2, GPR7 antag cf 30* and MCHR1 antag 19.
Cc1cc(C(=O)NNC(=O)c2ccccc2[N+](=O)[O-])c(C)o1 was read as OX1R antag-1 3, CHO parental Ca 5, TAAR1 antag -13, OX1R antag-2 -4 and TAAR1 agonist 9.
Screening CCOc1cccc(OCCNC2CCCC2)c1 returned OX1R antag-1 11, CHO parental Ca -8, GPR7 antagonist 61*, TAAR1 antag 2, OX1R antag-2 -19, TAAR1 agonist 0, GPR7 antag cf 1 and MCHR1 antag -2.
`C[C@H](O)[C@@H]1C(=O)N2CCc3c([nH]c4cccc(-c5ccccc5)c34)[C@@H]2C[C@@H]1N(C)C(=O)c1ccco1` gave TAAR1 antag 5 and TAAR1 agonist 0.
CC1(C)Cc2ccccc2C(COc2ccccc2)=N1 was read as GPR7 antagonist 26*, TAAR1 antag -27, TAAR1 agonist 2, GPR7 antag cf -1 and MCHR1 antag 0.
Cc1cc(C(=O)CSc2nnc(N)s2)c(C)n1CCc1ccc(F)cc1 was read as OX1R antag-1 13, CHO parental Ca -19, GPR7 antagonist -6, TAAR1 antag -7, OX1R antag-2 -24 and TAAR1 agonist 22.
CCC(C)c1ccc(S(=O)(=O)N2CCN(C(=O)CN3C(=O)NC(C)(C4CC4)C3=O)CC2)cc1 (stereo unspecified) was read as TAAR1 antag -6 and TAAR1 agonist 1.
For CC1(NC(=O)CCc2nc3sc4c(c3c(=O)[nH]2)CCCC4)CCS(=O)(=O)C1 (stereo unspecified) the results were OX1R antag-1 12, CHO parental Ca -8, TAAR1 antag -29, OX1R antag-2 0 and TAAR1 agonist 5.
For COc1ccccc1CNc1ccc2c(c1)OC[C@H](CC(C)C)NS2(=O)=O the results were TAAR1 antag 33 and TAAR1 agonist 4.
For CC(=O)N(CN1C(=O)c2ccccc2C1=O)c1cccc(C)c1 the results were OX1R antag-1 14, CHO parental Ca -18, GPR7 antagonist 11, TAAR1 antag 1, OX1R antag-2 -2 and TAAR1 agonist 0.
COc1ccc(CN2CCc3c([nH]c4ccccc34)C2)cc1Br was read as OX1R antag-1 10, CHO parental Ca -18, GPR7 antagonist 42*, TAAR1 antag -52, OX1R antag-2 -22, TAAR1 agonist 16, GPR7 antag cf 52* and MCHR1 antag 38*.
For O=C(Nc1c2c(nn1-c1ccc([N+](=O)[O-])cc1)CS(=O)(=O)C2)c1ccco1 the results were OX1R antag-1 33, CHO parental Ca -2, GPR7 antagonist 1, TAAR1 antag -28, OX1R antag-2 -5 and TAAR1 agonist 2.
CC(=O)Nc1ccc(S(=O)(=O)N2CCc3cc4c(cc3C2)OCCCO4)cc1 was read as OX1R antag-1 24, CHO parental Ca 21, GPR7 antagonist 29*, TAAR1 antag -52, OX1R antag-2 -3, TAAR1 agonist 0, GPR7 antag cf 15 and MCHR1 antag 37*.
